IDH1 R132H inh – IDH1 R132H (human) inhibition. O75874. IDH1 R132H reductase, diaphorase/resazurin fluorescence, 60 min. inhibition, % at 10 µM. actives 0.18% (n = 70,000); in the data active means inhibition above about 34%
KDM4C inh – inhibitors of human demethylase GASC-1 KDM4C | GST-KDM4C 2-372, H3K9me3 peptide, LANCE TR-FRET | inhibition, % at 12.5 µM | actives 0.15% (n = 96,000);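 active means mean replicate inhibition above about 25%, with at least 55% of replicates also reaching it, limit read from the data, passing the limit was not always enough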
Target sequence (Q9H3R0 2-372 limits assumed): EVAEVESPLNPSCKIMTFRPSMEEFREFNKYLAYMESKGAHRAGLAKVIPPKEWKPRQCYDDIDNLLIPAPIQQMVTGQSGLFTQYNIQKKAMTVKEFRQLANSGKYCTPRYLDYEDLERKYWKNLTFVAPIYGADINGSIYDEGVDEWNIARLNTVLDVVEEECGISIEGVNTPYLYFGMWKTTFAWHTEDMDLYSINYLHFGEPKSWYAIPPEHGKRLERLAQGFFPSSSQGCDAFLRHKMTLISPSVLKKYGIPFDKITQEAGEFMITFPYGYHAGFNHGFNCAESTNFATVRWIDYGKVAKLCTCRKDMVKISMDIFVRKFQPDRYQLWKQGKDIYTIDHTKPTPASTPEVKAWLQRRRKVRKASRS
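Compound: one test concentration per compound; Material: GST-GASC-1 enzyme fragment 2-372; Amount: GASC-1 enzyme at 10 nM final in reaction; Also added: H3K9me3 peptide substrate, Fe(II), 2-oxoglutarate; Technique: LANCE TR-FRET; Times: 30 min demethylation and 1 h detection at room temperature.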
T cruzi growth – blocks T. cruzi growth in NIH3T3 culture. AID 624255. T. cruzi beta-gal in NIH3T3, GalScreen luminescence, 90 h. actives 5.9% (n = 77,000). inhibition, % at 8.34 µM;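 active means mean inhibition above about 93%, with at least 55% of replicates each passing it, limit read from the data, passing the limit was not always enough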
Pf Dd2 growth – inhibitors of Plasmodium falciparum Dd2 growth | AID 1159554 | actives 2.3% (n = 94,000) | P. falciparum Dd2 growth, SYBR Green, 72 h; active compounds read low | activity change, % at 10 µM; in the data active means activity change below about -80%
Of the large screens only hits and unclear results are named; the others gave an inactive call. The list is not random: actives were taken first. Their share in the collection is about 5.8%.

C[C@@H]1CCCCO[C@@H](CN(C)S(=O)(=O)c2cn(C)cn2)[C@H](C)CN([C@H](C)CO)C(=O)c2cc(NC(=O)Nc3ccc(C(F)(F)F)cc3)ccc2O1	Pf Dd2 growth -88.1
CCn1c(SCC(=O)Nc2ccc(Cl)cc2Cl)nnc1-c1ccccc1	none (no result: KDM4C inh, T cruzi growth, Pf Dd2 growth)
CSc1ccccc1NC(=O)CN(c1ccc(Cl)cc1)S(C)(=O)=O	none (no result: KDM4C inh, T cruzi growth, Pf Dd2 growth)
COCC(=O)N1[C@H](CO)[C@@H](c2ccc(C#CCC3CCCC3)cc2)[C@@H]1C#N	none (no result: IDH1 R132H inh)
CC(C)(C)[S@@](=O)N1Cc2cc(C(=O)NCc3ccncc3)nc(-c3cccc(-c4ccncc4)c3)c2[C@H]1CCO	none
O=C(Nc1cccc(F)c1)N1CCCCN2[C@H](CO)[C@@H](c3ccc(C#Cc4ccccc4)cc3)[C@@H]2C1	none (no result: IDH1 R132H inh)
COc1ccc(S(=O)(=O)N(C)C[C@@H]2OCCCC[C@@H](C)Oc3ccc(NC(=O)CCC(F)(F)F)cc3C(=O)N([C@@H](C)CO)C[C@@H]2C)cc1	Pf Dd2 growth -81.3 (no result: IDH1 R132H inh)
C/C=C/c1ccc2c(c1)O[C@@H](CN(C)C(=O)Nc1ccc(F)cc1)[C@@H](C)CN([C@H](C)CO)S2(=O)=O	none
C[C@H](CO)N1C[C@H](C)[C@@H](CN(C)S(=O)(=O)c2ccccc2)Oc2ccc(NC(=O)Cc3cn(C)c4ccccc34)cc2C1=O	Pf Dd2 growth -87 (no result: KDM4C inh)
COc1ccc(S(=O)(=O)Nc2ccc3c(c2)C(=O)N([C@H](C)CO)C[C@H](C)[C@@H](CN(C)C(=O)NC2CCCCC2)OCCCC[C@H](C)O3)cc1	none (no result: IDH1 R132H inh)
C[C@H]1CN([C@@H](C)CO)C(=O)c2ccccc2-c2ccccc2CO[C@@H]1CN(C)Cc1ccc(Cl)c(Cl)c1	Pf Dd2 growth -84.8 (no result: IDH1 R132H inh, T cruzi growth)
CO[C@@H]1CN(C)C(=O)c2cc(NC(=O)c3ccc(Oc4ccccc4)cc3)ccc2OC[C@@H](C)NC[C@@H]1C	Pf Dd2 growth -92.0
C[C@@H]1CN([C@@H](C)CO)C(=O)c2cc(NC(=O)Cc3ccccc3)ccc2O[C@@H](C)CCCCO[C@@H]1CN(C)C(=O)Nc1cccc2ccccc12	Pf Dd2 growth -94.4
Cc1c(Br)c([N+](=O)[O-])nn1CC(=O)Nc1cc(F)ccc1F	none (no result: KDM4C inh, T cruzi growth, Pf Dd2 growth)
CS(=O)(=O)N(CC(=O)Nc1ccc(F)c(Cl)c1)Cc1ccccc1	none (no result: KDM4C inh, T cruzi growth, Pf Dd2 growth)
Cc1cccc(NC(=O)CSc2nc3sc(C)c(C)c3c(=O)n2C)c1C	none (no result: KDM4C inh, T cruzi growth, Pf Dd2 growth)
COc1ccc(S(=O)(=O)N(C)C[C@H]2Oc3cc(C4=CCCC4)ccc3S(=O)(=O)N([C@@H](C)CO)C[C@@H]2C)cc1	none
N#Cc1ccc(-c2ccc([C@@H]3[C@@H]4CN(C(=O)Nc5ccc6c(c5)OCO6)C[C@H]3N4)cc2)cc1	Pf Dd2 growth -87 (no result: IDH1 R132H inh, T cruzi growth)
Cc1noc(C)c1S(=O)(=O)Nc1ccc2c(c1)C(=O)N([C@@H](C)CO)C[C@@H](C)[C@H](CN(C)S(=O)(=O)c1ccc(F)cc1)O2	Pf Dd2 growth -84.8 (no result: IDH1 R132H inh)
C[C@H]1CN([C@@H](C)CO)C(=O)c2cc(NC(=O)Nc3ccc(C(F)(F)F)cc3)ccc2O[C@@H]1CN(C)Cc1ccc(C(=O)Nc2ccccc2N)cc1	Pf Dd2 growth -93.2
COc1ccc(C#Cc2cnc3c(c2)C(=O)N([C@@H](C)CO)C[C@H](C)[C@H](CN(C)C(=O)c2ccccc2F)O3)cc1	Pf Dd2 growth -81.7
CCCC(=O)N1CCC2(CC1)CN(Cc1ccncc1)[C@@H](CO)c1[nH]c3cc(OC)ccc3c12	Pf Dd2 growth -91 (no result: IDH1 R132H inh, T cruzi growth)
CCCN(C)C[C@@H]1OCCCC[C@@H](C)Oc2ccc(NS(=O)(=O)c3ccc(OC)cc3)cc2C(=O)N([C@@H](C)CO)C[C@@H]1C	none (no result: T cruzi growth, Pf Dd2 growth)
C[C@@H]1CN([C@@H](C)CO)S(=O)(=O)c2ccc(-c3ccccc3)cc2O[C@H]1CN(C)Cc1cccnc1	IDH1 R132H inh 66, T cruzi growth 103
CC(C)NC(=O)N(C)C[C@H]1Oc2ncc(C#Cc3ccccc3F)cc2C(=O)N([C@@H](C)CO)C[C@@H]1C	Pf Dd2 growth -82.1
N#C[C@H]1[C@H](c2ccc(-c3ccccc3F)cc2)[C@H](CO)N1C(=O)c1ccccn1	none (no result: IDH1 R132H inh)
C[C@@H]1CN([C@@H](C)CO)C(=O)c2cc(NS(=O)(=O)c3cccs3)ccc2O[C@@H](C)CCCCO[C@@H]1CN(C)C(=O)Nc1ccc(C(F)(F)F)cc1	Pf Dd2 growth -82.2 (no result: T cruzi growth)

Bioassay records as filed in PubChem.
